Screening data as filed in PubChem.
eIF2B yeast act = modulators of yeast eIF2B activity | S. cerevisiae eIF2B-epsilon R284H, GCN4-lacZ luminescence | inhibition, % at 25 µM (by protocol) | 27,000 compounds, 0.91% hits;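 active = mutant luminescence inhibited past about 50% while wild type luminescence and mutant growth stay under set limits, limit read from the data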
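Material – yeast eIF2B-epsilon R284H mutant carrying GCN4–beta-galactosidase fusion · Medium – YPD yeast growth medium · Compound – one concentration, 25 µM, 0.25% DMSO · Times – 16 h at 30 °C exposure · Signal – Beta-Glo luminescence plus absorbance at 595 nm · Read-out – % inhibition of reporter signal and growth versus controls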
Active calls of the source: *. This excerpt belongs to a sample that is enriched for hits.

SMILES	eIF2B yeast act
COC(=O)c1cc2ccccc2oc1=O	23
CCOC(=O)c1c(=O)n(O)c2ccc(OC)cc2[n+]1[O-]	11
COc1ccc(C(=O)Nc2cccc(C(=O)N3CCCC3)c2)cc1	36
O=C(O)CN1C(=O)SC(Nc2ccccc2C(=O)O)C1=O (configuration not stated)	22
CCOC(=O)CSc1nc2c(c(=O)[nH]c(=O)n2C)n1C/C=C(/C)Cl	22
Cc1ccc2nc(N3CCN(Cc4nnnn4Cc4ccccc4)CC3)c(C#N)cc2c1	14
COC(=O)C(NC(=O)c1ccco1)(Nc1nc(C)cs1)C(F)(F)F (configuration not stated)	52*
CS(=O)(=O)N(CC(=O)NCc1ccc2c(c1)OCO2)Cc1ccc(Cl)cc1	10
CC(NC(=O)c1cccs1)C(=O)NC1=NCCS1 (configuration not stated)	23
CC1Cc2ccccc2N1C(=O)CN1CCc2ccccc2C1 (configuration not stated)	-17
Cc1cc(=O)oc2cc(OCC(=O)N3CCCc4ccccc43)ccc12	-7
Cc1cc(C)c(C)c(S(=O)(=O)NCc2ccc(C(=O)N3CCCCC3)cc2)c1C	-13
Oc1ccc(Br)cc1CN1CCCCCCC1	12
COc1ccc(Cl)cc1-n1c(N)c(C(N)=O)sc1=S	53*
Cc1ccc2nc(NCCCO)[nH]c2c1	11
CCOn1c(-n2nc(C)cc2C)nc2ccccc2c1=O	14
CCn1cc(C(=O)Nc2nnc(C)s2)c(=O)c2cc(F)c(N3CCN(C(=O)c4ccco4)CC3)cc21	-16
COC(=O)C1=C(N)Oc2cc(C)n(CC3CCCO3)c(=O)c2C1c1ccc(Cl)cc1 (configuration not stated)	30
CCn1c(=O)cc(OCC(=O)Nc2ccc3c(c2)OCCO3)c2ccccc21	-9
CCOC(=O)c1c(N)nn(C(C)=O)c1-c1ccccc1	54*
CN(CC(=O)Nc1ccccn1)S(=O)(=O)c1ccc(Cl)cc1	0
CC1CCN(CCCNC(=O)c2ccc(CSCc3cccc(Cl)c3)o2)CC1	19
CCOC(=O)c1ccc(NC(=O)CCC(=O)OC)cc1	18
O=c1[nH]ncc(NCCCO)c1Cl	18
CC(C)c1ccccc1NC(=O)c1cccc(NC(=O)c2ccccc2)c1	10
SMILES	eIF2B yeast act
CCOC(=O)N1CCN(C(=O)c2ccc(N3CCCC3=O)cc2)CC1	56*
CCCc1cc(=O)[nH]c(/N=C(\N)Nc2ccccc2)n1	0
OC(CNC1CCCCC1)CN1CCN(CC(O)CNC2CCCCC2)CC1 (configuration not stated)	16
CCCSc1nnc2n(-c3ccccc3OC)c(=O)c3c4c(sc3n12)CCC4	4
Cc1cc2c(c(=O)n1CC1CCCO1)C(c1ccco1)C(C#N)=C(N)O2 (configuration not stated)	64*
CC(=O)Nc1ccccc1Nc1cc(C#N)c(C#N)cc1[N+](=O)[O-]	-23
COc1ccc(NC(C)=O)cc1NC(C)C(=O)Nc1cccc2ccccc12 (configuration not stated)	22
CCCCc1cc(=O)oc2c(CN3CCCC3)c(O)c(Cl)cc12	12
CCCSc1nc(NCc2ccco2)c2c3c(sc2n1)COC(C)(C)C3	-9
COc1ccc(C2C(C(=O)c3ccco3)=C(O)C(=O)N2CCc2ccccc2)cc1OC (configuration not stated)	-3
CCC(=O)OCCn1c(Br)nc2c1c(=O)[nH]c(=O)n2C	29
COC(=O)CSc1nnc2n(-c3ccc(OC)cc3)c(=O)c3c4c(sc3n12)CCCCC4	74*
CC(C)NC(=O)CSc1nc2ccccc2c(=O)n1CCCOC(C)C	-5
Cn1c(SCC(=O)OC2CCCCC2)nnc1-c1ccco1	6
Clc1ccc(-c2nn3c(-c4cccc(Cl)c4)nnc3s2)cc1	3
O=C(CCN1CCCCC1)NCC1OCCc2ccccc21 (configuration not stated)	3
CC1(C)CC2(CCO1)OC(=O)CC2C(=O)NCc1ccccc1 (configuration not stated)	18
O=c1ccnc(S/C=C/c2ccccc2)[nH]1	66*
CCOc1ccccc1NC(=O)CSc1nc2cccnc2n1C	7
CCCC(=O)Nc1cnc(NC(=O)c2cccc(F)c2)cc1C	64
COc1ccccc1NC(=O)c1ccccc1SC	14
Cn1c(=O)n(CCc2ccccc2)c(=O)c2c1nc1n2CCN1c1ccccc1	-3
COc1ccc(C2(O)CCN(Cc3nnnn3Cc3ccc(C)cc3)CC2)cc1	-6
COc1ccccc1N1CCN(C(=O)CSc2nc(C)c(Cc3ccccc3)c(=O)[nH]2)CC1	3
O=C(c1cc2ccccc2oc1=O)N(Cc1cccs1)Cc1cccs1	17
SMILES	eIF2B yeast act
CCOC(=O)CSc1nnc2n(C3CCCCC3)c(=O)c3c4c(sc3n12)CCCC4	11
COc1ccc(NC(=O)Nc2ccccc2C(=O)N2CCCC2)cc1	7
Brc1cnn(-c2nc(N3CCOCC3)nc(N3CCOCC3)n2)c1	52*
CC(C)CCOCC(=O)Nc1cccc(C(=O)O)c1	-24
COc1ccc(-n2c(N)c(Br)c(=O)[nH]c2=O)cc1	20
CCCC1CC(C)(c2csc(Nc3ccc(OCC)cc3)n2)OC1=O (configuration not stated)	54*
O=C(O)CNc1nc(-c2ccccc2)nc2ccccc12	16
COc1cccc(-c2nc(NCc3ccco3)c3ccccc3n2)c1O	22
CN1CCN(C(=O)CSc2nc(-c3ccncc3)ccc2C#N)CC1	71*
CCCCc1nnc(SCCSc2nnc(CCCC)n2N)n1N	-13
O=C(Nc1ccncc1)c1cc2ccccc2oc1=O	50*
Cc1ccc(N2C(=O)N(CC(=O)N3CCCc4ccccc43)C(=O)C2C)cc1 (configuration not stated)	4
CSc1ncc(Cl)c(C(=O)C(C#N)c2nc3c(C)cc(C)cc3c(=O)[nH]2)n1 (configuration not stated)	18
CCOC(=O)COc1ccc(S(=O)(=O)NCc2ccncc2)cc1	-1
COc1ccc(CC(=O)Nc2ccc(S(=O)(=O)Nc3cc(C)on3)cc2)cc1	14
Cc1ccc(CC2CC(=O)N(c3nc4ccccc4n3C)C2=O)cc1 (configuration not stated)	29
CCOC(=O)c1nn(-c2ccccc2)c(C#N)c1NC(=O)c1nn(CC)cc1Br	15
CCc1c(C)nc(N)n2c(SCC(=O)N3CCCC(C)C3)nnc12 (configuration not stated)	18
CCOC(=O)N1CCC(NC(=O)C2CCN(S(=O)(=O)N3CCC(C)CC3)CC2)CC1	28
COc1ccccc1-c1nc(C#N)c(N2CCN(C(c3ccccc3)c3ccccc3)CC2)o1	19
CC(C)Cc1ccc(C#N)c(SCC(N)=O)n1	18
CC(Sc1nc2ccccc2s1)C(=O)N1CCOCC1 (configuration not stated)	34
O=C(CSc1nc(-c2ccco2)cc(C(F)(F)F)n1)Nc1ccccc1C(F)(F)F	52*
Cc1cc(-c2ccccc2)nc(N2CCC(C(=O)NCC3CCCCC3)CC2)n1	-19
COc1ccc(C2C=C(c3ccc(Cl)cc3)Nc3nc(NC(C)=O)nn32)cc1 (configuration not stated)	1
CCCC(C)C1C(C#N)=C(N)Oc2cc(C)oc(=O)c21 (configuration not stated)	-29
Cc1cnc(NC(=O)CN(C)S(=O)(=O)c2ccc(Cl)cc2)s1	54*
CN(C)C(=O)Cn1nc(-c2ccccc2)c2ccccc2c1=O	10
Nc1nc(C2CCCN2S(=O)(=O)c2ccc(Cl)cc2)cs1 (configuration not stated)	14
CCCCCc1c(O)nc(SCC(=O)O)[nH]c1=O	17
